Measured values from different studies.
Compare with care: the assays were run in different laboratories.
Cell line: SK-OV-3

SMILES | test | conditions | measurement | result
CC/C(=C(\c1ccccc1)c1ccc(OCCN(C)C)cc1)c1ccccc1 | cell growth or viability, ATP luminescence | 72 h | EC90 | 17.4 µM
COc1cc(CNC(=O)CCCC/C=C/C(C)C)ccc1O | cell growth or viability, SRB |  | IC50 | 22 µM
COc1ccc(-c2ccc(-c3ccc(C(=N)N)nc3)s2)cc1 | cell growth or viability, SRB |  | GI50 | 1.7 µM
O=C(c1cc(Cc2n[nH]c(=O)c3ccccc23)ccc1F)N1CCN(C(=O)C2CC2)CC1 | colony formation |  | IC50 | 7.6 µM
C[C@]12CC[C@@H]3c4ccc(O)cc4CC[C@H]3[C@@H]1CC[C@@H]2O | cell growth or viability, ATP luminescence | 72 h | EC50 | 18.1 µM
CC(C)C[C@H](NC(=O)[C@H](Cc1ccccc1)NC(=O)c1cnccn1)B(O)O | cell growth or viability, ATP luminescence |  | IC50 | 0.025 µM
Cn1ncnc1[C@H]1c2n[nH]c(=O)c3cc(F)cc(c23)N[C@@H]1c1ccc(F)cc1 | colony formation |  | IC50 | 0.0234 µM
COc1ccc(C(=O)/C=C/c2ccccc2Br)cc1S(N)(=O)=O | cell growth or viability, SRB | 48 h | GI50 | 12.9 µM
Cc1cc(C)n(C(=S)[S][Au][PH](CCCCCC[PH]([Au][S]C(=S)n2nc(C)cc2C)(c2ccccc2)c2ccccc2)(c2ccccc2)c2ccccc2)n1 | cell growth or viability |  | GI50 | 0.852 µM
COc1ccc(C(=O)/C=C/c2c(F)cccc2Cl)cc1S(N)(=O)=O | cell growth or viability, SRB | 10 µM | inhibition | 73%
COc1cc(CNC(=O)CCCC/C=C/C(C)C)ccc1OCc1cn(-c2ccc(C(F)(F)F)cc2)nn1 | cell growth or viability, SRB |  | IC50 | 10.6 µM
COc1ccc(C(=O)/C=C/c2cccc3ccccc23)cc1S(N)(=O)=O | cell growth or viability, SRB | 48 h | GI50 | 3.7 µM
CCN1CCN(Cc2ccc(Nc3ncc(F)c(-c4cc(F)c5nc(C)n(C(C)C)c5c4)n3)nc2)CC1 | cell growth or viability, CCK-8 |  | IC50 | 1.62 µM
COc1ccc(C(=O)/C=C/c2ccc(Cl)c(Cl)c2)cc1S(N)(=O)=O | cell growth or viability, SRB | 10 µM | inhibition | 48%
O=c1[nH]cc(F)c(=O)[nH]1 | cell growth or viability, MTT | 48 h | IC50 | 37.3 µM
COc1ccc(C(=O)/C=C/c2ccc3ccccc3c2)cc1S(N)(=O)=O | cell growth or viability, SRB | 10 µM | inhibition | 77%
COc1cc(-c2ccc(-c3ccc(C(=N)N)nc3)s2)cc(OC)c1OC | cell growth or viability, SRB |  | GI50 | 13.1 µM
